ARNT-TACC3 inh – disruptors of ARNT/TACC3 protein interaction, primary screen, biochemical, AlphaScreen, single concentration; Transforming acidic coiled-coil-containing protein 3 (Homo sapiens), Q9Y6A5; AlphaScreen His-ARNT PAS-B/GST-TACC3 binding, luminescence; TACC3 fragment carries E629A point mutation; inhibition, % at 9.99 µM; 390,000 compounds, 0.66% hits; AID 623870, 2012;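 active means mean inhibition of replicates at least 50% and at least half of replicates each reaching 50%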;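 further: 0% = complete ARNT plus TACC3 wells and 100% = ARNT alone without TACC3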
SR-BI DiI-HDL act – activators of SR-BI mediated DiI-HDL uptake, primary screen, ldlA[mSR-BI] CHO cells, DiI fluorescence. 320,000 compounds, 0.096% hits. AID 504775, 2011. 3 h; 100 = double the neutral-control signal. activation, % at 12.5 µM;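 active means mean replicate activation of at least 60% and every replicate at or above 60%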;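 further: 0% = median plate neutral-control signal and 100% = twice that signal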
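material = CHO ldlA[mSR-BI] cells | medium = Ham's F12 with 0.5% BSA, HEPES 25 mM, pH 7.4 | reagent = fluorescent DiI-HDL, 10 µg/mL final | compound dosing = single-point compound dose | incubation = 3 h, 37 °C | measured by = bottom-read fluorescence, 550/595 nm | measure = HDL uptake via cellular fluorescence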
XiGFP reactiv – activators of inactive X chromosome reactivation, primary screen, imaging, XiGFP fibroblasts, GFP high-content imaging, set 2. AID 743238, 2013. activation, % at 7.58 µM. XiGFP mouse fibroblasts, % GFP-positive cells imaging, 3 d; cells co-treated with 5-aza-dC sensitizer; scaled so ellipticine positive control = 100%. 360,000 compounds, 0.055% hits;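 active means mean normalized replicate activation at least 10% and every replicate at or above 10%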;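 further: 0% = median of on-plate neutral control wells and 100% = ellipticine 6 µM median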
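System: 68-5-11 XiGFP fibroblast line; Timing: 3 days compound exposure; Compound dosing: one concentration, pinned; Benchmarks: positive control ellipticine, 6 µM final; Buffer or medium: DMEM containing 5-aza-dC.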
NSD2 HMT inh – NSD2 histone methyltransferase inhibitors, primary screen, biochemical, AlphaScreen, single concentration, set 2. Histone-lysine N-methyltransferase NSD2 (Homo sapiens), O96028. NSD2 peptide methylation, 120 min. inhibition, % at 12.5 µM. 310,000 compounds, 0.54% hits. AID 743445, 2014; in the data active means inhibition above about 50%
Target sequence (O96028 whole entry, looked up): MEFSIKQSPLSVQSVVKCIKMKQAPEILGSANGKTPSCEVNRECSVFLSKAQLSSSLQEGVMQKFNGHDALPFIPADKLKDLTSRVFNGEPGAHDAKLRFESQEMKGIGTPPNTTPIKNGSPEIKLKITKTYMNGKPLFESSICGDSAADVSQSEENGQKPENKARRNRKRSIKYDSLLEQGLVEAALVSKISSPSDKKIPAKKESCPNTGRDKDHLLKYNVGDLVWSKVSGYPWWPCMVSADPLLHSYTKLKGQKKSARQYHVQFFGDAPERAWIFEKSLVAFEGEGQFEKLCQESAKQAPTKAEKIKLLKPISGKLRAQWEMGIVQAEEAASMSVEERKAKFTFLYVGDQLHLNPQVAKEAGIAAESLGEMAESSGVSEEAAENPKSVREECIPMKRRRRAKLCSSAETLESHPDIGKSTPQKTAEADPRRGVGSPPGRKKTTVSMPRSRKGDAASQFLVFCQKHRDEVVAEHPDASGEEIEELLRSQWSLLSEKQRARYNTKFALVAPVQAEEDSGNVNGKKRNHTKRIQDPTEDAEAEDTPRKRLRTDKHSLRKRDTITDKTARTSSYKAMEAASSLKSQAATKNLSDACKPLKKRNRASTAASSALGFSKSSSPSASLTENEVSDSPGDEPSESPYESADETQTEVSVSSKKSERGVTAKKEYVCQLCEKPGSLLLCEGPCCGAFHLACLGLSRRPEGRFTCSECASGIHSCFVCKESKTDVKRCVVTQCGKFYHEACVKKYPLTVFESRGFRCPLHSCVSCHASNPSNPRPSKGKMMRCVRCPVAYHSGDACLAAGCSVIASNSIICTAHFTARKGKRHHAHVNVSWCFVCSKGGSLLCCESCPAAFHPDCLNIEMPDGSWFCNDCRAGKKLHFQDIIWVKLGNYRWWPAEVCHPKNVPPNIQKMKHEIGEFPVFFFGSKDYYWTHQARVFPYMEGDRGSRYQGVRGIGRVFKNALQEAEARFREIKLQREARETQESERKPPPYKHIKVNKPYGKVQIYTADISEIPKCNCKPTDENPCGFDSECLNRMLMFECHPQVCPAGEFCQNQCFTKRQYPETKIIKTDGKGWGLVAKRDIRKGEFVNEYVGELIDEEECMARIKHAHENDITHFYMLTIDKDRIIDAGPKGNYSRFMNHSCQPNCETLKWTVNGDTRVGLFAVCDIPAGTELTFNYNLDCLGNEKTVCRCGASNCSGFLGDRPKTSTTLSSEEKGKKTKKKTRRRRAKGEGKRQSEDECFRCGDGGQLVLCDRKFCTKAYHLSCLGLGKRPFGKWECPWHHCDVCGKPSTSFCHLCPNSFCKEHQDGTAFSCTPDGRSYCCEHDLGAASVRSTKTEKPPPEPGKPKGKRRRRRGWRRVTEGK
sPLA2-III inh – human group III sPLA2 inhibitors, primary screen, biochemical, QFRET, BODIPY PC-A2 liposome substrate. 370,000 compounds, 0.56% hits. QFRET BODIPY PC-A2 liposome hydrolysis, fluorescence. Group 3 secretory phospholipase A2 (Homo sapiens), Q9NZ20. inhibition, % at 12.2 µM;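 active means inhibition above mean plus 3 SD of compounds lying within the high and low control bounds, cut at about 19% in these data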;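 further: 0% = median of test compound wells and 100% = no enzyme DMSO wells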
SR-BI DiI inh – inhibitors of SR-BI mediated HDL lipid uptake, primary screen, ldlA[mSR-BI] cells, fluorescence, single point; ldlA[mSR-BI] CHO cells, DiI-HDL uptake fluorescence, 3 h; inhibition, % at 12.5 µM; 320,000 compounds, 0.96% hits; AID 488896, 2010;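 active means mean replicate inhibition of at least 70% and a set share of replicates each scoring 70 or more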;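 further: 0% = median of neutral control wells and 100% = median of positive control wells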
* marks the source's active call; other numbers are inactive results. Only some compounds are listed: those with a hit (about 2% of all), similar ones and a draw of the others.

What do the screens show for `Cc1cccc(Nc2nc(N)c([N+](=O)[O-])c(NCc3ccco3)n2)c1`?
ARNT-TACC3 inh: 8; SR-BI DiI-HDL act: -29; XiGFP reactiv: 0; NSD2 HMT inh: 0; sPLA2-III inh: -32; SR-BI DiI inh: 29

What do the screens show for `CCCn1nnc2ccccc2c1=O`?
ARNT-TACC3 inh: 14; SR-BI DiI-HDL act: -4; NSD2 HMT inh: -2; sPLA2-III inh: 3; SR-BI DiI inh: 4

Results for CCN(C(=S)Nc1cccnc1)c1ccccc1 ?
ARNT-TACC3 inh: 1; SR-BI DiI-HDL act: 20; XiGFP reactiv: 1; NSD2 HMT inh: -3; sPLA2-III inh: 12; SR-BI DiI inh: -20

How did CC(C)c1ccc(S(=O)(=O)N2CCN(CC(=O)c3ccc(O)c(O)c3)CC2)cc1 do in these assays?
ARNT-TACC3 inh: 32; SR-BI DiI-HDL act: -11; XiGFP reactiv: 0; NSD2 HMT inh: 96*; sPLA2-III inh: 0; SR-BI DiI inh: 11

What do the screens show for `O=S(=O)(Nc1nc2ccccc2nc1Nc1ccc(N2CCOCC2)cc1)c1cc(Cl)ccc1Cl`?
ARNT-TACC3 inh: -16; SR-BI DiI-HDL act: -73; XiGFP reactiv: 2; NSD2 HMT inh: 26; sPLA2-III inh: -1; SR-BI DiI inh: 73*

What do the screens show for `Cc1cccc(Nc2nc(N)nc(CN3CCN(C)CC3)n2)c1`?
ARNT-TACC3 inh: 13; SR-BI DiI-HDL act: 5; NSD2 HMT inh: 11; sPLA2-III inh: 2; SR-BI DiI inh: -5

Results for Cc1nnc(N/N=C/C(C)c2ccccc2)[nH]c1=O (centres undefined) ?
ARNT-TACC3 inh: 63*; SR-BI DiI-HDL act: -15; XiGFP reactiv: 0; NSD2 HMT inh: 40; sPLA2-III inh: 2; SR-BI DiI inh: 15

Results for COc1cccc(CN2CC(O)=C(c3nc(-c4ccc(Cl)cc4)cs3)C2=N)c1 ?
ARNT-TACC3 inh: -3; SR-BI DiI-HDL act: -23; NSD2 HMT inh: -4; sPLA2-III inh: 3; SR-BI DiI inh: 23

How did O=C1NC(=Nc2ccc(Cl)cc2)/C(=C/c2ccco2)S1 do in these assays?
ARNT-TACC3 inh: 0; SR-BI DiI-HDL act: -82; XiGFP reactiv: 0; NSD2 HMT inh: 12; sPLA2-III inh: 0; SR-BI DiI inh: 82*

How did Cc1nnc(SCC(=O)NC2CCS(=O)(=O)C2)n1Cc1ccccc1 (centres undefined) do in these assays?
ARNT-TACC3 inh: -6; SR-BI DiI-HDL act: 66*; XiGFP reactiv: 0; sPLA2-III inh: 3; SR-BI DiI inh: -66

How did CCCOc1cc(N(CC)CC)ccc1/C=C(/C#N)c1nc2ccc(C)cc2[nH]1 do in these assays?
ARNT-TACC3 inh: 4; SR-BI DiI-HDL act: -89; sPLA2-III inh: -46; SR-BI DiI inh: 89*

Results for COC(=O)CNc1c(-c2ccccn2)nc2ccc(Br)cn12 ?
ARNT-TACC3 inh: 62*; SR-BI DiI-HDL act: 22; NSD2 HMT inh: -1; sPLA2-III inh: 4; SR-BI DiI inh: -22

What do the screens show for `Cc1cc(NC(=O)CSCC(=O)NCc2cccc(C(F)(F)F)c2)no1`?
ARNT-TACC3 inh: 0; SR-BI DiI-HDL act: -5; XiGFP reactiv: 0; NSD2 HMT inh: 0; sPLA2-III inh: 3; SR-BI DiI inh: 5

What do the screens show for `O=[N+]([O-])c1cc2c(cc1/C=N\NS(=O)(=O)c1ccccc1)OCO2`?
ARNT-TACC3 inh: -1; SR-BI DiI-HDL act: 9; NSD2 HMT inh: 1; sPLA2-III inh: -4; SR-BI DiI inh: -9

How did COc1ccc(NC(=O)/C(C#N)=C\c2cc(C)n(-c3ccc(Oc4ccc([N+](=O)[O-])cn4)cc3)c2C)cc1 do in these assays?
ARNT-TACC3 inh: 3; SR-BI DiI-HDL act: -75; NSD2 HMT inh: -1; sPLA2-III inh: -6; SR-BI DiI inh: 75*

Results for CSc1ccccc1C(=O)N1CCC(CCC(=O)NC2CC2)CC1 ?
ARNT-TACC3 inh: -3; SR-BI DiI-HDL act: 15; XiGFP reactiv: 0; NSD2 HMT inh: 2; sPLA2-III inh: 3; SR-BI DiI inh: -15

How did c1ccc2sc(Cc3nnc4n3CCCCC4)nc2c1 do in these assays?
ARNT-TACC3 inh: 2; SR-BI DiI-HDL act: 8; NSD2 HMT inh: -2; sPLA2-III inh: -1; SR-BI DiI inh: -8

Results for O=C1Nc2c(Cl)cc(Cl)cc2C1=O ?
ARNT-TACC3 inh: 34; SR-BI DiI-HDL act: 8; XiGFP reactiv: 0; NSD2 HMT inh: 118*; sPLA2-III inh: 8; SR-BI DiI inh: -8

What do the screens show for `Cc1cccc(-c2nnc(C(C)Nc3cccc(C(=O)NC4CC4)c3)o2)c1` (centres undefined)?
XiGFP reactiv: 0; sPLA2-III inh: -3

What do the screens show for `C[C@@H]1CN([C@H](C)CO)C(=O)c2cc(NS(=O)(=O)c3cn(C)cn3)ccc2O[C@@H](C)CCCCO[C@H]1CN(C)S(=O)(=O)c1cccs1`?
XiGFP reactiv: 0

Results for Cc1ccccc1N=C/C=C1/C=C(c2ccccc2)OC(C)(C)O1 ?
ARNT-TACC3 inh: 7; SR-BI DiI-HDL act: -1; NSD2 HMT inh: 8; sPLA2-III inh: 8; SR-BI DiI inh: 1

Results for COc1ccc2c3c([nH]c2c1)[C@H](CO)N(C(=O)c1ccccc1)CC31CN(C(=O)NC(C)C)C1 ?
XiGFP reactiv: 1

What do the screens show for `O=C(O)c1cccc(-c2ccc(/C=N/Nc3nn[nH]n3)o2)c1`?
ARNT-TACC3 inh: 67*; SR-BI DiI-HDL act: 18; XiGFP reactiv: 0; NSD2 HMT inh: 8; sPLA2-III inh: 7; SR-BI DiI inh: -18

How did O=C1c2ccc(-c3ccc(Cl)c(C(F)(F)F)c3)cc2S(=O)(=O)c2cccc(C(=O)N3CCN(c4ccc(Cl)cn4)CC3)c21 do in these assays?
ARNT-TACC3 inh: 2; SR-BI DiI-HDL act: -91; XiGFP reactiv: 0; sPLA2-III inh: 6; SR-BI DiI inh: 91*

What do the screens show for `O=C(c1ccncc1)N1N=C(c2ccc(Br)cc2)CC1c1ccccc1O` (centres undefined)?
ARNT-TACC3 inh: -3; SR-BI DiI-HDL act: -75; XiGFP reactiv: 0; NSD2 HMT inh: 7; sPLA2-III inh: -35; SR-BI DiI inh: 75*

From PubChem
